These results are taken from ChEMBL document CHEMBL4400568, “The design of 1,4-naphthoquinone derivatives and mechanisms underlying apoptosis induction through ROS-dependent MAPK/Akt/STAT3 pathways in human lung cancer cells” (Bioorg Med Chem, 2019).

For series [1], the system named is NCI-H23. Briefly: Cytotoxicity against human NCI-H23 cells assessed as reduction in cell viability after 24 hrs by MTT assay. The format is functional, cell-based. A digest of the protocol:
(§1)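 Log-phase cells seeded at 1 × 10⁴ per well. Lung cancer lines (A549, NCI-H23, NCI-H460) and normal lines (IMR-90, QSG-7701, HEK-293A) each exposed to 1, 3, 10, 30 and 100 μM for 24 h. MTT (5 mg/mL stock) added for 2 h at 37°C, formazan dissolved in DMSO, absorbance read at 490 nm. Three independent experiments, mean ± SD.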

Series [2] deals with NCI-H460. Briefly: Cytotoxicity against human NCI-H460 cells assessed as reduction in cell viability after 24 hrs by MTT assay. The format is functional, cell-based. A digest of the protocol:
as §1

In series [3] the test system is IMR-90. The experiment in a line: Cytotoxicity against human IMR90 cells assessed as reduction in cell viability after 24 hrs by MTT assay. The format is cell-based. Conditions: imr-90, 24 h. A digest of the protocol: as §1
Series [4] can be described thus: Cytotoxicity against human QSG7701 cells assessed as reduction in cell viability after 24 hrs by MTT assay. The format is cell-based. In a few lines: as §1
Series [5] can be described thus: Cytotoxicity against HEK293A cells assessed as reduction in cell viability after 24 hrs by MTT assay. The series is classed as cell-based. Conditions: human, hek293-a. In a few lines: as §1
For series [6], the system named is A549. The experiment in a line: Induction of apoptosis in human A549 cells assessed as early apoptotic cells at 3 uM after 3 hrs by Annexin V-FITC/propidium iodide staining-based flow cytometric analysis (reference value: 2.73%). The format is functional.
Series [7] concerns A549. Briefly: Induction of apoptosis in human A549 cells assessed as late apoptotic cells at 3 uM after 3 hrs by Annexin V-FITC/propidium iodide staining-based flow cytometric analysis (reference value: 4.52%). The format is functional.
In series [8] the test system is A549. Briefly: Induction of apoptosis in human A549 cells assessed as early apoptotic cells at 3 uM after 6 hrs by Annexin V-FITC/propidium iodide staining-based flow cytometric analysis (reference value: 2.73%). The series is classed as functional.
Series [9] relates to A549. The experiment in a line: Induction of apoptosis in human A549 cells assessed as late apoptotic cells at 3 uM after 6 hrs by Annexin V-FITC/propidium iodide staining-based flow cytometric analysis (reference value: 4.52%). The series is classed as functional.
Series [10] relates to A549. Briefly: Induction of apoptosis in human A549 cells assessed as early apoptotic cells at 3 uM after 12 hrs by Annexin V-FITC/propidium iodide staining-based flow cytometric analysis (reference value: 2.73%). The format is functional.
Series [11] has as its system A549. The experiment in a line: Induction of apoptosis in human A549 cells assessed as late apoptotic cells at 3 uM after 12 hrs by Annexin V-FITC/propidium iodide staining-based flow cytometric analysis (reference value: 4.52%). The format is functional.
Series [12] has as its system A549. Briefly: Induction of apoptosis in human A549 cells assessed as early apoptotic cells at 3 uM after 24 hrs by Annexin V-FITC/propidium iodide staining-based flow cytometric analysis (reference value: 2.73%). The series is classed as functional.
The test system of series [13] is A549. The experiment in a line: Induction of apoptosis in human A549 cells assessed as late apoptotic cells at 3 uM after 24 hrs by Annexin V-FITC/propidium iodide staining-based flow cytometric analysis (reference value: 4.52%). The format is functional.

Calls of active or inactive are those of the source. The calls are words filed in the database; no cut-off is given here.

In the case of `O=c1[nH]cc(F)c(=O)[nH]1` [FLUOROURACIL], the outcome in series [1] and in series [2] was Active. The Activity entry in [3] is “Toxic”; in [4] it was “Toxic”; in series [5], “Toxic”; in series [6] it was 7.91%; in series [7], 4.75%; in series [8], 10.68%. Further, the Activity in series [9] stood at 4.6%; in series [10] it was 13.87%; in series [11], 5.83%; in [12], 23.86%; in [13] it was 4.22%.
